From PubChem
C2C12 statin = protects C2C12 myotubes from simvastatin toxicity; actives 0.78% (n = 330,000); rescue of ATP level, % at 7.49 µM; ATP luminescence, 48 h; scaled: DMSO 0, geranylgeraniol control 100; AID 602340;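 active = mean ATP rescue above about 67%, or every replicate alone reaching that limit, limit read from the data, passing the limit was not always enough; inconclusive = no clear call, values can overlap the other calls; inactive = mean under the limit and some replicate under it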;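 note: myotubes were challenged with 10 µM simvastatin during compound exposure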
DENV2 CPE = protects cells from dengue virus 2 cytopathic effect. DENV2-infected cells, cytopathic effect rescue, plate reader. CPE inhibition, % at 9.99 µM. AID 651640. actives 1.7% (n = 350,000); in the data active = CPE inhibition above about 20%, passing the limit was not always enough; inconclusive = no clear call, values can overlap the other calls; tested in BHK-21 cells
Xi reactivation = X-chromosome reactivation activator; XiGFP mouse fibroblasts, % GFP-positive cells imaging, 3 d; cells co-treated with 5-aza-dC sensitizer; scaled so ellipticine positive control = 100%; AID 743238; activation, % at 7.58 µM; actives 0.055% (n = 360,000);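 active = mean normalized replicate activation at least 10% and every replicate at or above 10%; inconclusive = only one of the two criteria met; inactive = mean below 10% and not all replicates reach 10%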
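Schedule: 3 d treatment, 15 min room-temperature fixation; system: 68-5-11 XiGFP fibroblast line; buffer or medium: DMEM plus 5-aza-dC sensitizer; control set: ellipticine 6 µM positive control; compound: one concentration, pinned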
PglD inh = PglD (C. jejuni) enzyme inhibition. purified PglD enzyme, DTNB colorimetric CoA detection. inhibition, % at 12.5 µM. actives 0.098% (n = 360,000); in the data active = inhibition above about 16%, passing the limit was not always enough; inconclusive = no clear call, values can overlap the other calls
E-sel inducer = E-selectin induction on HUVECs; P16581; HUVEC E-selectin immunofluorescence imaging; normalized: neutral wells 0, TNF-alpha wells 100; activation, % at 7.58 µM; actives 0.37% (n = 260,000); AID 686992;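 active = mean E-selectin-positive cell signal at least 10% of the positive control, reached in at least 60% of replicates, without over 20% cell loss; inconclusive = no rule given, readout overlaps actives, possibly toxicity-flagged; inactive = the rest, including those meeting only one limit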
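System: HUVEC / Compound: single concentration / Signal: immunofluorescence imaging / Read-out: percent E-selectin-positive cells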
FGF22 binding = binders of recombinant human FGF22 by thermal shift. Q9HCT0. activity (Tm shift, normalised), % at 9.99 µM. actives 1.5% (n = 340,000). SYPRO orange fluorescence; percent of sucrose octasulfate shift, DMSO zero;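 active = mean Tm shift, scaled 0 neutral to 100 positive control, at about 1.3% or above, every replicate too, limit read from the data; inconclusive = no clear call, values can overlap the other calls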
Target sequence (Q9HCT0 whole entry, looked up): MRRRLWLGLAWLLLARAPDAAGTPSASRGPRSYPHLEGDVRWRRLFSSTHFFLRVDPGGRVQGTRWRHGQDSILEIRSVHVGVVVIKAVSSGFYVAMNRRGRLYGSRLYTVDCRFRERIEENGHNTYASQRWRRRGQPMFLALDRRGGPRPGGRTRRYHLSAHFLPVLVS
Large screens that a line does not name were inactive; ! = not active in a repeat. In the library only some 3.3% were active in any assay of this set; here they are far more common.

CN(C)C(CNC(=O)c1ccc(S(=O)(=O)N(C)C)cc1)Cc1ccccc1 (configuration not stated)	FGF22 binding 43.3 (no result: C2C12 statin, PglD inh, E-sel inducer)
CC(C)(C)OC(=O)CC[C@@H](C(=O)NCCCCCCCCCCC(=O)N1CCN(C(=O)OC(C)(C)C)CC1)n1cc(CCCCCNC(=O)OC(C)(C)C)nn1	none (no result: DENV2 CPE)
C/C(=C\c1ccccc1)C(=O)Nc1nccs1	none (no result: PglD inh)
CCCCCc1nnc(NC(=O)Cc2ccc([N+](=O)[O-])cc2)s1	FGF22 binding 43 (no result: C2C12 statin, PglD inh)
O=C(NC1CCCCC1)N1CCc2ccccc2C1	none
O=C(NCC[C@H]1CC[C@H](NC(=O)C2CC2)[C@H](CO)O1)c1cnccn1	none
CCCN1C[C@@H](C)[C@@H](OC)CN(C)C(=O)c2ccc(NC(=O)c3cnccn3)cc2OC[C@@H]1C	DENV2 CPE 22.1
C/C(=N/NC(=O)CSc1nc2ccccc2n1C)c1ccncc1	FGF22 binding 43 (no result: C2C12 statin, PglD inh)
N#C[C@@H]1[C@@H](c2ccc(C#Cc3ccccc3F)cc2)[C@H](CO)N1C(=O)C1CCCCC1	none
COc1cccc(S(=O)(=O)N2CC3(CCN(C)CC3)c3c([nH]c4cc(OC)ccc34)[C@@H]2CO)c1	none (no result: C2C12 statin, PglD inh, FGF22 binding)
COC(=O)c1c(NC(=O)C(C)(C)C)sc2c1C(C(=O)OC)CC2 (configuration not stated)	none (no result: C2C12 statin, DENV2 CPE, Xi reactivation, E-sel inducer, FGF22 binding)
Nc1ccccc1C(O)(Cc1ccccc1)c1ccccc1 (configuration not stated)	DENV2 CPE 36
COc1cc(NC(=O)Nc2ccc3c(c2)OCO3)cc(OC)c1OC	FGF22 binding 43 (no result: E-sel inducer)
Cc1noc(C)c1NC(=O)Nc1cccc2c1O[C@@H](CN(C)Cc1ccc(C(=O)O)cc1)[C@@H](C)CN([C@@H](C)CO)C2=O	DENV2 CPE 45 (no result: E-sel inducer)
CCCC#Cc1ccc2c(c1)[C@@H]1[C@@H](CCN1C(=O)C1CCCCC1)[C@@H](CO)N2	none (no result: C2C12 statin, PglD inh, FGF22 binding)
CCN1CCN(CCC(=O)Nc2ccc(Br)c(C)c2)CC1	DENV2 CPE 23.4
C[C@@H]1CN([C@@H](C)CO)C(=O)c2cc(NC(=O)NC3CCCCC3)ccc2O[C@@H](C)CCCCO[C@@H]1CN(C)Cc1ccc(C(F)(F)F)cc1	none (no result: C2C12 statin)
Cc1cc2ccccc2n1CCNC(=O)c1ccc(S(=O)(=O)N2CCCCC2)cc1	E-sel inducer 93.5
COc1ccc(S(=O)(=O)N2CCOCC2)cc1NC(=O)CSc1ncccn1	C2C12 statin 110
O=C(C[C@@H]1CC[C@@H](NC(=O)Nc2ccc3c(c2)OCO3)[C@@H](CO)O1)NCc1ccc2c(c1)OCO2	DENV2 CPE 29
O=C1c2ccccc2C(=O)N1CCCc1nc2ccccc2c(=O)n1CCCn1ccnc1	none (no result: DENV2 CPE, Xi reactivation, E-sel inducer, FGF22 binding)
CCc1cccc(CC)c1NC(=S)NC(C)c1ccccc1 (configuration not stated)	FGF22 binding 44 (no result: C2C12 statin, PglD inh, E-sel inducer)
COc1ccc(S(=O)(=O)Nc2ccc3c(c2)CC(=O)N([C@H](C)CO)C[C@@H](C)[C@H](CN(C)S(=O)(=O)c2ccccc2)O3)cc1	none
c1ccn(-c2ccc(-c3ccn[nH]3)cc2)c1	none (no result: C2C12 statin, DENV2 CPE, PglD inh)
Cc1ccc(-c2ccc3c(c2)O[C@@H](CN(C)Cc2ccncc2)[C@@H](C)CN([C@@H](C)CO)S3(=O)=O)cc1	Xi reactivation inconclusive
COc1cccc(NC(=O)Cc2cn(C)c3ccccc23)c1	none (no result: DENV2 CPE, Xi reactivation, E-sel inducer, FGF22 binding)
CN(CC(=O)Nc1c(Cl)cccc1Cl)C(=O)Cc1ccc2c(c1)CCC2	none
COc1cccc(S(=O)(=O)Nc2ccc3c(c2)C(=O)N(C)[C@@H]2CC[C@@H](CC(=O)O)O[C@H]2CO3)c1	none
C[C@@H]1CN([C@H](C)CO)C(=O)c2cc(NS(=O)(=O)c3ccccc3)ccc2O[C@@H](C)CCCCO[C@@H]1CN(C)C(=O)c1ccncc1	none (no result: C2C12 statin)
CCOC(=O)/C=c1\s/c(=C\c2ccc3c(c2)OCCO3)c(=O)n1CC(=O)NCC1CCCO1 (configuration not stated)	C2C12 statin 110 (no result: DENV2 CPE, Xi reactivation, E-sel inducer, FGF22 binding)
O=C(C[C@@H]1C[C@@H]2c3cc(NS(=O)(=O)c4ccc(F)cc4)ccc3O[C@@H]2[C@H](CO)O1)NCc1ccc(-c2ccccc2)cc1	none (no result: FGF22 binding)
Cc1cc(C)c2c(c1)/C(=N/NS(=O)(=O)c1ccccc1)CCC2	C2C12 statin 136 (no result: DENV2 CPE, Xi reactivation, E-sel inducer, FGF22 binding)
